In ChEMBL document CHEMBL1148611, “Selective inhibition of matrix metalloproteinase isozymes and in vivo protection against emphysema by substituted gamma-keto carboxylic acids” (J Med Chem, 2006):
Calls of active or inactive are those of the source. No cut-off for these calls is given here.

Columns and labels:
[1] = molecular target: T1, Matrix metalloproteinase-9 (Homo sapiens, UniProt P14780); assay: Inhibitory activity against MMP9
[2] = molecular target: Macrophage metalloelastase (Homo sapiens, UniProt P39900); assay: Inhibitory activity against MMP12
Sequence of Macrophage metalloelastase (P39900 whole entry): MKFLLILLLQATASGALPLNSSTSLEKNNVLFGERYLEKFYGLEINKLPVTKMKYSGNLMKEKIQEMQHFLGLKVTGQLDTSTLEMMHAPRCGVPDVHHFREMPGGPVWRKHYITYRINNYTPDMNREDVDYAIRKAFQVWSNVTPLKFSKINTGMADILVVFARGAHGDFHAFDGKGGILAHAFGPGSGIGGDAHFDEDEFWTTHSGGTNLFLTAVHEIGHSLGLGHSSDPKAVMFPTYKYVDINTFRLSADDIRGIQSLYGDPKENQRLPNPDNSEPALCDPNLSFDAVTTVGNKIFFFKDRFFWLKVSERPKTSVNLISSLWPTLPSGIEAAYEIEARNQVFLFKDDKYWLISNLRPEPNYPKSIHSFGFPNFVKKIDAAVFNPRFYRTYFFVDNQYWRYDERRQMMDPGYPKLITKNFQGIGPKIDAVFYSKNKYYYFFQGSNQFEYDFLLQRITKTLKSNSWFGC

[3] = molecular target: 72 kDa type IV collagenase (Homo sapiens, UniProt P08253); assay: Inhibitory activity against MMP2
Sequence of 72 kDa type IV collagenase (P08253 whole entry): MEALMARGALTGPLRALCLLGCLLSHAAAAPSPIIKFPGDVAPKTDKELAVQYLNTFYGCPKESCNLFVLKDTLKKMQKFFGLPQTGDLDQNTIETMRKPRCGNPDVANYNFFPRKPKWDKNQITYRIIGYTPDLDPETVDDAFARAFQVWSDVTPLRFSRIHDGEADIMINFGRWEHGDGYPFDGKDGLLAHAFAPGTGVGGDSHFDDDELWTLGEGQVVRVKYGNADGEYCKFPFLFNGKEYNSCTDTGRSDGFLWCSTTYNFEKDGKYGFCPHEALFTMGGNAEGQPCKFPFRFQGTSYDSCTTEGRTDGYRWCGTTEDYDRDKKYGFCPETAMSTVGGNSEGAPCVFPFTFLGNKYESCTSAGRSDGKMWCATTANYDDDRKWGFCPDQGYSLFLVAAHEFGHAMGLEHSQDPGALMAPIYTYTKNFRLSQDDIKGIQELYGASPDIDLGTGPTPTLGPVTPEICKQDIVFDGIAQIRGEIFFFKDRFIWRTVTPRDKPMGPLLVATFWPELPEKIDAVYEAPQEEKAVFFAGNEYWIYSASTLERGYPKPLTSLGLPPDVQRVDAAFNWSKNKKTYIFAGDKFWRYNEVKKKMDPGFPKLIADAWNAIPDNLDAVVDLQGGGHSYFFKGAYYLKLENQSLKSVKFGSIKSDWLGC

[4] = molecular target: T2, Matrix metalloproteinase-16 (Homo sapiens, UniProt P51512); assay: Inhibitory activity against MMP16 upto 50uM
T2 sequence (P51512 whole entry): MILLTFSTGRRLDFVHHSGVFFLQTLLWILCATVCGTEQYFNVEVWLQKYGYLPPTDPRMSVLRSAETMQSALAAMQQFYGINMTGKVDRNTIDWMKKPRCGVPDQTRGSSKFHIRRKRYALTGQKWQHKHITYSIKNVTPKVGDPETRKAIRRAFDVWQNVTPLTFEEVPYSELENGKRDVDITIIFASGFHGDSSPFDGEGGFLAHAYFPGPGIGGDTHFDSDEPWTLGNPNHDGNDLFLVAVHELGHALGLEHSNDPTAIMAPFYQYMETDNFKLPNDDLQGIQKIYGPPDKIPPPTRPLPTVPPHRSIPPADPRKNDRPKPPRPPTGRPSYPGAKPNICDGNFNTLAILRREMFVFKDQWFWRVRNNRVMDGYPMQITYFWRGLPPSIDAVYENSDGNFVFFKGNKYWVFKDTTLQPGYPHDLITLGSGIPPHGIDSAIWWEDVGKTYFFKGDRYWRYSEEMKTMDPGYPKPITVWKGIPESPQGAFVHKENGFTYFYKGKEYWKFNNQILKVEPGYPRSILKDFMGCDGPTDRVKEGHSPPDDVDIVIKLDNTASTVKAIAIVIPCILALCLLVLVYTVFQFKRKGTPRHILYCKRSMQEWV

[5] = molecular target: T3, Interstitial collagenase (Homo sapiens) (UniProt P03956); assay: Inhibitory activity against MMP1 upto 50uM
T3 sequence (whole entry): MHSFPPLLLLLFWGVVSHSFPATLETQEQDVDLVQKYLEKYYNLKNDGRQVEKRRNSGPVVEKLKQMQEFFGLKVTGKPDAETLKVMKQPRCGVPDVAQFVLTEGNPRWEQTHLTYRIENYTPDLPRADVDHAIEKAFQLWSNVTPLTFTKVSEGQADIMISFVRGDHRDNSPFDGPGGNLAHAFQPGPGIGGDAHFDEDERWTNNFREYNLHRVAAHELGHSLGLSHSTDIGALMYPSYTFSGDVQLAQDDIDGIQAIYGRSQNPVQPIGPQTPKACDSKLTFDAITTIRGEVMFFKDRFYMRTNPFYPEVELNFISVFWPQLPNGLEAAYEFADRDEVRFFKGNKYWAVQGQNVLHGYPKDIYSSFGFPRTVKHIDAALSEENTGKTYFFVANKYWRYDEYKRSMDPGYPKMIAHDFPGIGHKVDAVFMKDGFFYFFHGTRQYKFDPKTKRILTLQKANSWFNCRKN

[6] = molecular target: T4, Matrilysin (Homo sapiens) (UniProt P09237); assay: Inhibitory activity against MMP7 upto 50 uM
T4 sequence (whole entry): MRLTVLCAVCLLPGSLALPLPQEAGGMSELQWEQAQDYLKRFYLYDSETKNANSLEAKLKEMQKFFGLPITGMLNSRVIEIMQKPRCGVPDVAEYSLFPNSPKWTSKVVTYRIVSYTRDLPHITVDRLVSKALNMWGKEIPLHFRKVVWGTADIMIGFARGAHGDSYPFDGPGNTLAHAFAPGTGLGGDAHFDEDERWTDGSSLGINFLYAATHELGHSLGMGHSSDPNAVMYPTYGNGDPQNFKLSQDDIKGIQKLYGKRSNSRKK

[7] = molecular target: T5, Matrix metalloproteinase-15 (Homo sapiens, UniProt P51511); assay: Inhibitory activity against MMP15 upto 50uM
Target sequence in this assay (P51511 132-669 limits assumed): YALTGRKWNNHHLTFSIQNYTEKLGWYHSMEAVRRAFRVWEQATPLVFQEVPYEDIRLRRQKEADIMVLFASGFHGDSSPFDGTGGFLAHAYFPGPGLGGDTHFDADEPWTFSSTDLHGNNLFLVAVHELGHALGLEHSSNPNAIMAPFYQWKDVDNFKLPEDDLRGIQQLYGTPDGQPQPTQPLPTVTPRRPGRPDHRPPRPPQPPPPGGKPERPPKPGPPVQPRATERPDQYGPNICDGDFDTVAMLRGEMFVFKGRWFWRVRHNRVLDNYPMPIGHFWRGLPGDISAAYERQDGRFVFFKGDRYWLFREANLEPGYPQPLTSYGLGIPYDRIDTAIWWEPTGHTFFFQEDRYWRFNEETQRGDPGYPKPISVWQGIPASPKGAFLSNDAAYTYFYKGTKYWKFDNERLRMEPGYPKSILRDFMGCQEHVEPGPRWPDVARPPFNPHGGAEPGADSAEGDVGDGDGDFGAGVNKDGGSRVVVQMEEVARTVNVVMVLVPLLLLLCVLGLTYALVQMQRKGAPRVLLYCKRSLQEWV

[8] = molecular target: T6, Matrix metalloproteinase-14 (Homo sapiens, UniProt P50281); assay: Inhibitory activity against MMP14 upto 50uM
[9] = molecular target: T1, Matrix metalloproteinase-9; assay: Inhibitory activity against MMP9 upto 50uM
[10] = molecular target: T5, Matrix metalloproteinase-15; assay: Inhibitory activity against MMP15
Target sequence in this assay (P51511 whole entry): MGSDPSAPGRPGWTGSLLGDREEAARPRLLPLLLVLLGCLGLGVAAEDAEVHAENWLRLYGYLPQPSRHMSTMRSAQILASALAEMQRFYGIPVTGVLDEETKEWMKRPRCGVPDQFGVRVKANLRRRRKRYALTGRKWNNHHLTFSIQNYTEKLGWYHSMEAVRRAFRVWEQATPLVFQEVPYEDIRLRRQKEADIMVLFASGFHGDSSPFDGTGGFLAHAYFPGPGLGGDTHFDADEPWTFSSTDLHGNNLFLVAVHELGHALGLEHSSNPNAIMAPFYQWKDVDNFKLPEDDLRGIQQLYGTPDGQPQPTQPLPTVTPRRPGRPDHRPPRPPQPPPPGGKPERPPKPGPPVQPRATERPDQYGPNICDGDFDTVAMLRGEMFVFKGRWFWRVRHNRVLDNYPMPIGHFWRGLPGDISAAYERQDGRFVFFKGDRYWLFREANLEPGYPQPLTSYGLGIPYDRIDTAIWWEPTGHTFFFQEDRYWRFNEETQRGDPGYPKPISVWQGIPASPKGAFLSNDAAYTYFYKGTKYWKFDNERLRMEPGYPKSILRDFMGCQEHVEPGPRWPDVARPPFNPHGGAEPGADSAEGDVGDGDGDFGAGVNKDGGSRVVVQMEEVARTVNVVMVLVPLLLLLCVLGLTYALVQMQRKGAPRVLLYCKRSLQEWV

[11] = molecular target: T6, Matrix metalloproteinase-14; assay: Inhibitory activity against MMP14
[12] = molecular target: T2, Matrix metalloproteinase-16; assay: Inhibitory activity against MMP16
[13] = molecular target: T7, Matrix metalloproteinase-26 (Homo sapiens, UniProt Q9NRE1); assay: Inhibitory activity against MMP26
T7 sequence (Q9NRE1 whole entry): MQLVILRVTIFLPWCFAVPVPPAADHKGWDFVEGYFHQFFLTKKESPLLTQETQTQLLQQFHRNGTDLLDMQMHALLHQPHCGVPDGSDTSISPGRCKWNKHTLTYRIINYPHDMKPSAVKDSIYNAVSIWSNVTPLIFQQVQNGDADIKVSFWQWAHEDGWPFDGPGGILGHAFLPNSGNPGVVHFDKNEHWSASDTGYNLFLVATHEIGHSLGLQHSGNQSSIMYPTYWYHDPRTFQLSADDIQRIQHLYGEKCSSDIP

[14] = molecular target: T8, Matrix metalloproteinase-26 (Homo sapiens) (UniProt Q9NRE1); assay: Inhibitory activity against MMP26 upto 50uM
T8 sequence (whole entry): T7 sequence (Q9NRE1 whole entry)

[15] = molecular target: T4, Matrilysin (Homo sapiens); assay: Inhibitory activity against MMP7 upto 50uM
[16] = system: Syrian golden hamster; assay: Increase in lung weight, lung volumes, relative lung volumes and right ventricular hypertropy in PPE-treated Syrian hamster at 5 mg/kg; format: functional, organism-based; parameters: dose 5 mg/kg; conditions: Mesocricetus auratus, Heart right ventricle
How it was run: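 Male golden Syrian hamsters with PPE-induced emphysema, compared with saline-treated controls, PPE-only animals and compound/saline-treated animals. Read-outs were wet weight of the left lung, lung volume, relative lung volume and right ventricular hypertrophy.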

T1 sequence (P14780 whole entry): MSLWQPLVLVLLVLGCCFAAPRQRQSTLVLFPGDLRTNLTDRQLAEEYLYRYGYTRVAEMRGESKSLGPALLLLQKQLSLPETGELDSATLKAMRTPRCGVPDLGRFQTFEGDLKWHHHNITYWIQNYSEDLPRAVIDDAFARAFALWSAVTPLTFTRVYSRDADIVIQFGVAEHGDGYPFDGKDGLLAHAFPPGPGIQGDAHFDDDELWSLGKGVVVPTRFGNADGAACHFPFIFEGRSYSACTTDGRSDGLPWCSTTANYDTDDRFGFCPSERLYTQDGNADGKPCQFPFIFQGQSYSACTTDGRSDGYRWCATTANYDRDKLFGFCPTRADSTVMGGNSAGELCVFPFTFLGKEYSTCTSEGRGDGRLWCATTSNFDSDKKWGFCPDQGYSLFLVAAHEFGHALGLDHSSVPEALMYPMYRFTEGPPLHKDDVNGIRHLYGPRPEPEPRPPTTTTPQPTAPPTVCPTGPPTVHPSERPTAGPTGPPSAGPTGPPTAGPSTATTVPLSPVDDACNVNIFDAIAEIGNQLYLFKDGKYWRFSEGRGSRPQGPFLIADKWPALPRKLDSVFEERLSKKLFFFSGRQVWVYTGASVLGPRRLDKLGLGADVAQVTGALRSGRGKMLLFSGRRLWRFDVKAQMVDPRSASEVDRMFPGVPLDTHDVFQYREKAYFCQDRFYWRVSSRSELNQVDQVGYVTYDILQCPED

Structure (SMILES) | IC50 [1] [µM] | IC50 [2] [µM] | IC50 [3] [µM] | Activity [4] | Activity [5] | Activity [6] | Activity [7] | Activity [8] | Activity [9] | IC50 [10] [µM] | IC50 [11] [µM] | IC50 [12] [µM] | IC50 [13] [µM] | Activity [14] | Activity [15] | Activity [16]
CCCCCCC(CC(=O)O)C(=O)c1ccc(C#Cc2ccccc2)cc1 (stereo unspecified) | 5.41 | 0.45 | 1.66 | – | – | – | – | – | – | – | – | – | – | – | – | –
CCC(CC(=O)O)C(=O)c1ccc(C#Cc2ccccc2)cc1 (stereo unspecified) | 3.6 | 0.48 | 0.44 | – | inactive | inactive | – | – | – | 13.9 | 30.6 | 32 | 18.1 | – | – | –
O=C(O)CCC(=O)c1ccc(C#CCO)cc1 | – | 24.7 | 15.4 | inactive | inactive | inactive | inactive | inactive | inactive | – | – | – | – | inactive | – | –
CCC(CC(=O)O)C(=O)c1ccc(C#CCOCc2ccccc2)cc1 (stereo unspecified) | – | 7.56 | 5.74 | inactive | inactive | inactive | inactive | inactive | inactive | – | – | – | – | inactive | – | –
O=C(O)CC(CC1CCCC1)C(=O)c1ccc(C#Cc2ccccc2)cc1 (stereo unspecified) | 3.39 | 0.32 | 1.12 | – | – | – | – | – | – | – | – | – | – | – | – | –

The next lines start with results.

IC50 [1] [µM] | IC50 [2] [µM] | IC50 [3] [µM] | Activity [4] | Activity [5] | Activity [6] | Activity [7] | Activity [8] | Activity [9] | IC50 [10] [µM] | IC50 [11] [µM] | IC50 [12] [µM] | IC50 [13] [µM] | Activity [14] | Activity [15] | Structure (SMILES) | Activity [16]
10 | 1.14 | 3.43 | – | – | – | – | – | – | – | – | – | – | – | – | O=C(O)CC(Cc1ccc(F)cc1)C(=O)c1ccc(C#Cc2ccccc2)cc1 (stereo unspecified) | –
9.29 | 0.6 | 2.11 | – | – | – | – | – | – | – | – | – | – | – | – | O=C(O)CC(Cc1ccccc1)C(=O)c1ccc(C#Cc2ccccc2)cc1 (stereo unspecified) | –
– | 25.7 | 23.1 | inactive | inactive | inactive | inactive | inactive | inactive | – | – | – | – | – | – | O=C(O)CCC(=O)c1ccc(C#CCOCc2ccccc2)cc1 | –
1.51 | 0.2 | 0.55 | inactive | inactive | inactive | inactive | – | – | – | – | – | – | inactive | inactive | CCCCCCC(CC(=O)O)C(=O)c1ccc(C#Cc2ccc(Cl)cc2)cc1 (stereo unspecified) | Active
– | 12.5 | 3.07 | inactive | inactive | inactive | inactive | inactive | inactive | – | – | – | – | inactive | – | CCCCCCCCC#Cc1ccc(C(=O)CCC(=O)O)cc1 | –
